Columns and labels:
Assay type in all cases: physicochemical
[1] = Glutathione reactivity assessed as thiol reactivity rate constant at 250 uM up to 72 hrs by HPLC-MS or NMR analysis; parameters: unit not given beside the values
Summary of the method: (§1)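 Fragment 250 µM mixed with 5 mM glutathione in PBS pH 7.4 containing 5% acetonitrile, with 100 µM indoprofen as internal standard. For fragments not detectable at 250 µM, levels were reversed (5 mM fragment, 250 µM GSH). Internal-standard-corrected AUCs were fitted by OLS linear regression. k_GSH = k_eff − k_deg, and t1/2 = ln2/k_GSH.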

[2] = Glutathione reactivity assessed as half life at 250 uM up to 72 hrs by HPLC-MS or NMR analysis; conditions: gsh; summary of the method: as §1
[3] = Stability of the compound assessed as half life for degradation

Row | Structure (SMILES) | K [1] | t1/2 [2] [h] | half-life [3] [h]
1 | N#Cc1cccnc1 | 0.0176 | 41 | > 1
2 | C#CCn1ccnc1 | 0.0144 | 48 | > 1
3 | Ic1ncc[nH]1 | 0.116 | 6 | > 1
4 | N#Cc1cnccn1 | 0.0314 | 22.5 | > 1
5 | Brc1cncs1 | 0.011 | 63 | > 1
6 | Ic1ncco1 | 6.0573 |  | > 1
7 | Ic1nccs1 | 0.7872 | 0.9 | > 1
8 | N#Cc1ccncc1 [ISONICOTINONITRILE] | 0.8837 | 0.8 | > 1
